According to PubChem BioAssay AID588789 (The Scripps Research Institute Molecular Screening Center, 2011):

Target: Platelet-activating factor acetylhydrolase (Mus musculus) (UniProt Q60963)
Test: pPAFAH inhibition after oral dosing in mice, late-stage follow-up, in vivo study, gel-based competitive ABPP, fluorescence (AID 588789)
Settings: brain membrane gel ABPP, HT-01, 50 mg/kg oral dose, 4 h, active compounds read high
Outline: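 Material: Mouse brain membrane proteome after oral dosing | Buffer or medium: DPBS | Timing: 4 h dosing, 30 min labelling at 37 °C | Technique: SDS-PAGE followed by in-gel fluorescence scan of pPAFAH band | Read-out: % inhibition from band density versus vehicle | Control set: Vehicle-dosed mice as high control, blank-gel region as background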

Platelet-activating factor acetylhydrolase (Mus musculus), sequence (Q60963 whole entry, looked up): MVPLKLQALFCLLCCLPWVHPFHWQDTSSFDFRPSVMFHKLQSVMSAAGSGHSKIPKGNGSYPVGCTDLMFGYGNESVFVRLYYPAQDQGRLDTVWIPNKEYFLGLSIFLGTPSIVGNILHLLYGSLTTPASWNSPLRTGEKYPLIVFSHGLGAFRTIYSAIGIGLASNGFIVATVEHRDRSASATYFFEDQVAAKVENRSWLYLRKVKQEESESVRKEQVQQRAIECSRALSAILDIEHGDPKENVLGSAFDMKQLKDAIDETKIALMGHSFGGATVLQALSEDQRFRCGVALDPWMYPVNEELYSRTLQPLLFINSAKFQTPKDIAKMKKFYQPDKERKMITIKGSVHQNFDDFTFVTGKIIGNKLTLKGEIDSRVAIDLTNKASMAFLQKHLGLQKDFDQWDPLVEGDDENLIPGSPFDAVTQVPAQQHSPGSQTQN

Structure (SMILES) | inhibition [%]
Cc1cc(N2CCN(C(=O)Oc3ccc(-c4ccccc4)cn3)CC2)c2ccccc2n1 | 86
Cc1cc(N2CCN(C(=O)Oc3ccc(-c4ccccc4)cc3)CC2)c2ccccc2n1 | 63
